Measured values: ChEMBL document CHEMBL1649175, “Lack of a clinically important effect of moderate hepatic insufficiency and severe renal insufficiency on raltegravir pharmacokinetics” (Antimicrob Agents Chemother, 2009)

Experiments:
[1] = AUC (0 to infinity) in patient with hepatic insufficiency at 400 mg, po administered as single dose; type: ADME, organism-based; set-up: dose 400 mg, route oral, time infinity; details: human, plasma
Summary of the method: (§1)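 Single 400-mg oral dose given fasted (fasting stated for the renal study). Assay: validated reverse-phase HPLC-MS/MS, LLOQ 2 ng/ml, range 2 to 1,000 ng/ml. AUC0-∞ = AUC0-last by linear/log trapezoid plus extrapolation. Cmax is read from the data. C12 is the nominal 12-h concentration. Values converted to nM (MW 444.4).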

[2] = Cmax in patient with hepatic insufficiency at 400 mg, po administered as single dose; type: ADME, organism-based; set-up: dose 400 mg, route oral; details: human, in vivo; summary of the method: as §1
[3] = Plasma concentration in patient with hepatic insufficiency at 400 mg, po administered as single dose measured at 12 hrs post dose; type: ADME, organism-based; details: human, read-out: Activity; summary of the method: as §1
[4] = Tmax in patient with hepatic insufficiency at 400 mg, po administered as single dose; type: ADME, organism-based; details: human, in vivo
Summary of the method: (§2)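 Tmax is taken by inspection of the plasma concentration data, using nominal sampling times. Single 400-mg oral dose; plasma sampled from 0 to 72 h, or to 96 h in the hepatic study. Raltegravir is measured by validated reverse-phase HPLC-MS/MS (LLOQ 2 ng/ml).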

[5] = Primary phase half life in patient with hepatic insufficiency at 400 mg, po administered as single dose; type: ADME, organism-based; details: human, in vivo
Summary of the method: (§3)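 Single 400-mg oral raltegravir dose, fasted (stated for study II); patients and matched healthy controls. Plasma sampled at 0–72 h (to 96 h in hepatic study only), quantified by validated reverse-phase HPLC-MS/MS (LLOQ 2 ng/ml), converted to nM (MW 444.4). Profiles fit biexponentially (Gauss-Newton, Levenberg-Hartley; weighting 1/predicted concentration²); each phase t1/2 = ln(2)/rate constant.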

[6] = Terminal half life in patient with hepatic insufficiency at 400 mg, po administered as single dose; type: ADME, organism-based; details: human, in vivo; summary of the method: as §3
[7] = AUC (0 to infinity) in healthy human at 400 mg, po administered as single dose; type: ADME, organism-based; set-up: dose 400 mg, route oral, time infinity; details: plasma; summary of the method: as §1
[8] = Cmax in healthy human at 400 mg, po administered as single dose; type: ADME, organism-based; set-up: dose 400 mg, route oral; details: in vivo; summary of the method: as §1
[9] = Plasma concentration in healthy human at 400 mg, po administered as single dose measured at 12 hrs post dose; type: ADME, organism-based; details: read-out: Activity; summary of the method: as §1
[10] = Primary phase half life in healthy human at 400 mg, po administered as single dose; type: ADME, organism-based; details: in vivo; summary of the method: as §3
[11] = Terminal half life in healthy human at 400 mg, po administered as single dose; type: ADME, organism-based; details: in vivo; summary of the method: as §3
[12] = AUC (0 to infinity) in patient with severe renal insufficiency at 400 mg, po administered as single dose; type: ADME, organism-based; set-up: dose 400 mg, route oral, time infinity; details: human, plasma; summary of the method: as §1
[13] = Cmax in patient with severe renal insufficiency at 400 mg, po administered as single dose; type: ADME, organism-based; set-up: dose 400 mg, route oral; details: human, in vivo; summary of the method: as §1
[14] = Plasma concentration in patient with severe renal insufficiency at 400 mg, po administered as single dose measured at 12 hrs post dose; type: ADME, organism-based; details: human, read-out: Activity; summary of the method: as §1
[15] = Tmax in patient with severe renal insufficiency at 400 mg, po administered as single dose; type: ADME, organism-based; details: human, in vivo; summary of the method: as §2
[16] = Primary phase half life in patient with severe renal insufficiency at 400 mg, po administered as single dose; type: ADME, organism-based; details: human, in vivo; summary of the method: as §3
[17] = Terminal half life in patient with severe renal insufficiency at 400 mg, po administered as single dose; type: ADME, organism-based; details: human, in vivo; summary of the method: as §3
Homo sapiens [18] = experiment: Drug level in patient with severe renal insufficiency assessed as recovery of unchanged drug at 400 mg, po administered as single dose; type: ADME, organism-based; details: in vivo
Summary of the method: (§4)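 Renal study, 10 patients plus 10 matched controls. Urine collected predose and at 0–4, 4–8, 8–12 and 12–24 h after a fasted 400-mg oral dose. Urine diluted and injected directly for HPLC-MS/MS (LLOQ 0.25 µg/ml, range 0.25–25 µg/ml). fe = total amount excreted unchanged ÷ dose × 100%. CLR = […] ÷ plasma AUC0-24.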

[19] = Renal clearance in patient with severe renal insufficiency at 400 mg, po administered as single dose; type: ADME, organism-based, Kidney; details: human, in vivo, read-out: CL_renal; summary of the method: as §4
[20] = Renal clearance in healthy human at 400 mg, po administered as single dose; type: ADME, organism-based, Kidney; details: in vivo, read-out: CL_renal; summary of the method: as §4
Homo sapiens [21] = experiment: Ratio of Cmax in patient with hepatic insufficiency to Cmax in healthy human at 400 mg, po administered as single dose; type: ADME, organism-based; details: in vivo
Summary of the method: (§5)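 Single 400-mg oral raltegravir dose to patients (moderate hepatic or severe renal insufficiency) and matched healthy controls; plasma raltegravir measured by HPLC-MS/MS. Cmax read by inspection, ln-transformed. Geometric mean ratio (patient/healthy) with 90% CI from ANCOVA least-squares means: population and sex fixed effects, age and BMI covariates.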

Homo sapiens [22] = experiment: Ratio of plasma concentration in patient with hepatic insufficiency to plasma concentration in healthy human at 400 mg, po administered as single dose measured at 12 hrs post dose; type: ADME, organism-based; details: in vivo
Summary of the method: (§6)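 Geometric mean ratio, patients/matched healthy controls, for AUC0-∞, Cmax and C12 after a single 400-mg oral dose. Data are natural-log transformed. 90% CIs come from ANCOVA least-squares means, with population and sex as fixed effects and age and BMI as covariates, then exponentiated. n = 8 per group.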

Homo sapiens [23] = experiment: Ratio of Cmax in patient with severe renal insufficiency to Cmax in healthy human at 400 mg, po administered as single dose; type: ADME, organism-based; details: in vivo; summary of the method: as §5
Homo sapiens [24] = experiment: Ratio of plasma concentration in patient with hepatic insufficiency to plasma concentration in healthy human at 400 mg, po administered as single dose; type: ADME, organism-based; details: in vivo; summary of the method: as §6
Homo sapiens [25] = experiment: Toxicity in human assessed as headache at 400 mg, po administered as single dose; type: organism-based; details: in vivo
Summary of the method: (§7)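 Safety assessed throughout each study by clinical and laboratory evaluations after a single 400-mg oral dose. Relatedness of adverse experiences to the drug was judged by the investigator.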

Homo sapiens [26] = experiment: Toxicity in human assessed as mouth ulceration at 400 mg, po administered as single dose; type: organism-based; details: in vivo; summary of the method: as §7

AUC(0-inf) [1]: 17.7 µM·h
Cmax [2]: 4410 nM
concentration at 12 h [3]: 143 nM
Tmax [4]: 2.5 h
half-life [5]: 1.49 h
half-life [6]: 7 h
AUC(0-inf) [7]: 19.7 µM·h
Cmax [8]: 5680 nM
concentration at 12 h [9]: 106 nM
half-life [10]: 1.1 h
half-life [11]: 9.3 h
AUC(0-inf) [12]: 16.8 µM·h
Cmax [13]: 3850 nM
concentration at 12 h [14]: 135 nM
Tmax [15]: 3.5 h
half-life [16]: 1.38 h
half-life [17]: 17.2 h
fold change (FC) (Homo sapiens [18]): 0.5
CL renal [19]: 2.7 mL/min
CL renal [20]: 31.5 mL/min
Cmax (Ratio) (Homo sapiens [21]): 0.63
Activity (Homo sapiens [22]): 1.26 nM
Cmax (Ratio) (Homo sapiens [23]): 0.68
Activity (Homo sapiens [24]): 1.26 nM
SMILES: Cc1nnc(C(=O)NC(C)(C)c2nc(C(=O)NCc3ccc(F)cc3)c(O)c(=O)n2C)o1 [RALTEGRAVIR]
Activity (Homo sapiens [25]): Toxic
Activity (Homo sapiens [26]): Toxic
